Tests used:
Format in all cases: functional
Conditions in all cases: read-out: GI
[1] = system: HOP-92; experiment: Growth inhibition of human HOP-92 cells at 10 uM incubated for 48 hrs by sulforhodamine B assay relative to control
How it was run: (§1)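 NCI-60 single-dose screen. Cells were grown in RPMI 1640 with 5% FBS and 2 mM L-glutamine and plated 24 h before drug addition. Compound was added at one concentration in DMSO-derived medium and incubated for 48 h at 37 °C in 5% CO2. Read-out was SRB protein stain at 515 nm. Result is percent growth versus the no-drug control and the time-zero cell count; values below 0 indicate lethality.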

[2] = system: NCI-H226; experiment: Growth inhibition of human NCI-H226 cells at 10 uM incubated for 48 hrs by sulforhodamine B assay relative to control
How it was run: (§2)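 NCI one-dose screen. Cells grown in RPMI 1640 with 5% FBS and 2 mM L-glutamine, plated and incubated 24 h at 37 °C, 5% CO2. DMSO-dissolved drug added, then 48 h further incubation. Adherent cells fixed with cold TCA, suspension cells fixed after settling. Stained with 0.4% SRB, absorbance read at 515 nm. Reported as percent growth relative to no-drug control and time-zero cell number.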

[3] = system: SF-295; experiment: Growth inhibition of human SF-295 cells at 10 uM incubated for 48 hrs by sulforhodamine B assay relative to control; how it was run: as §2
[4] = system: LOX IMVI; experiment: Growth inhibition of human LOX IMVI cells at 10 uM incubated for 48 hrs by sulforhodamine B assay relative to control; how it was run: as §1
[5] = system: Malme-3M; experiment: Growth inhibition of human Malme-3M cells at 10 uM incubated for 48 hrs by sulforhodamine B assay relative to control; how it was run: as §2
[6] = system: SK-MEL-28; experiment: Growth inhibition of human SK-MEL-28 cells at 10 uM incubated for 48 hrs by sulforhodamine B assay relative to control; how it was run: as §2
[7] = system: SK-MEL-5; experiment: Growth inhibition of human SK-MEL-5 cells at 10 uM incubated for 48 hrs by sulforhodamine B assay relative to control; how it was run: as §2
[8] = system: A498; experiment: Growth inhibition of human A498 cells at 10 uM incubated for 48 hrs by sulforhodamine B assay relative to control
How it was run: (§3)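 NCI one-dose screen across a 59-line panel. Cells were grown in RPMI 1640 with 5% FBS and 2 mM L-glutamine, plated and pre-incubated 24 h, then exposed to drug for 48 h at 37 °C, 5% CO2. Adherent cells were fixed with cold TCA (10% final), stained with 0.4% SRB in 1% acetic acid and read at 515 nm. Result is percent growth relative to no-drug control and time-zero cell count.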

[9] = system: SN12C; experiment: Growth inhibition of human SN12C cells at 10 uM incubated for 48 hrs by sulforhodamine B assay relative to control; how it was run: as §2
[10] = system: MDA-MB-231; experiment: Growth inhibition of human MDA-MB-231 cells at 10 uM incubated for 48 hrs by sulforhodamine B assay relative to control; how it was run: as §1
[11] = system: Hs-578T; experiment: Growth inhibition of human HS-578T cells at 10 uM incubated for 48 hrs by sulforhodamine B assay relative to control; how it was run: as §1
[12] = system: BT-549; experiment: Growth inhibition of human BT-549 cells at 10 uM incubated for 48 hrs by sulforhodamine B assay relative to control; how it was run: as §1
[13] = system: T47D; experiment: Growth inhibition of human T47D cells at 10 uM incubated for 48 hrs by sulforhodamine B assay relative to control; how it was run: as §3

Measured: inhibition of growth at 10 µM

COc1cc2nc(-c3ccc(C(F)(F)F)cc3)cc(OCCN3CCC(O)CC3)c2cc1OC
13%: all assays above

COc1cc2nc(-c3ccc(Cl)cc3)cc(OCCN3CCC(O)CC3)c2cc1OC
3%: all assays above

COc1cc2nc(-c3ccc(C(F)(F)F)cc3)cc(OCCN3CCCCC3)c2cc1OC
13%: all assays above

COc1cc2nc(-c3ccc(C(F)(F)F)cc3)cc(OCCN3CCOCC3)c2cc1OC
13%: all assays above

COc1cc2nc(-c3ccc(C(F)(F)F)cc3)cc(OCCN3CCCC3)c2cc1OC
13%: all assays above

COc1cc2nc(-c3ccc(Cl)cc3)cc(OCCN3CCCC3)c2cc1OC
3%: all assays above

COc1cc2nc(-c3ccsc3)cc(OCCCN3CCC(O)CC3)c2cc1OC
32%: all assays above

COc1cc2nc(-c3ccco3)cc(OCCCN3CCC(O)CC3)c2cc1OC
46%: all assays above

COc1cc2nc(-c3cccs3)cc(OCCCN3CCC(O)CC3)c2cc1OC
20%: all assays above

COc1cc2nc(-c3ccc(Cl)cc3)cc(OCCN3CCCCC3)c2cc1OC
3%: all assays above

COc1cc2nc(-c3ccc(Cl)cc3)cc(OCCN3CCOCC3)c2cc1OC
3%: all assays above

Source: ChEMBL document CHEMBL4732237, “Discovery of 4-alkoxy-2-aryl-6,7-dimethoxyquinolines as a new class of topoisomerase I inhibitors endowed with potent in vitro anticancer activity” (2021)
